# Reference: ChEMBL document CHEMBL1687700, “Discovery of an Orally Efficacious Imidazo[5,1-f][1,2,4]triazine Dual Inhibitor of IGF-1R and IR” (ACS Med Chem Lett, 2010)
# Columns and labels:
# [1] = Volume of distribution at steady state in Sprague-Dawley rat at 5 mg/kg, iv administered as single dose; type: ADME, organism-based; parameters: dose 5 mg/kg, route intravenous; conditions: in vivo, read-out: Vdss
# Method in brief: (§1)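 Single 5 mg/kg iv dose used to derive clearance and Vss; median values reported per species (female rat, male rhesus monkey).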
# [2] = Antiproliferative activity against human GEO cells expressing IR assessed as intracellular ATP content after 3 days by Cell Titre-Glo luminescent assay; type: functional, cell-based; conditions: 72 h
# [3] = AUC in Sprague-Dawley rat at 25 mg/kg, po administered as single dose; type: ADME, organism-based; parameters: dose 25 mg/kg, route oral; conditions: plasma
# Method in brief: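 Single oral dose of 25 mg/kg, given as the free base in 50:50 PEG-400:25 mM tartaric acid, to female rats. Plasma AUC (ng h/mL) is reported as the median. Clearance parameters come from a separate 5 mg/kg iv dose.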
# Cytochrome P450 3A4 = Cytochrome P450 3A4 (Homo sapiens, UniProt P08684); test: Inhibition of CYP3A4; type: ADME
# Chain of Cytochrome P450 3A4 (P08684 whole entry): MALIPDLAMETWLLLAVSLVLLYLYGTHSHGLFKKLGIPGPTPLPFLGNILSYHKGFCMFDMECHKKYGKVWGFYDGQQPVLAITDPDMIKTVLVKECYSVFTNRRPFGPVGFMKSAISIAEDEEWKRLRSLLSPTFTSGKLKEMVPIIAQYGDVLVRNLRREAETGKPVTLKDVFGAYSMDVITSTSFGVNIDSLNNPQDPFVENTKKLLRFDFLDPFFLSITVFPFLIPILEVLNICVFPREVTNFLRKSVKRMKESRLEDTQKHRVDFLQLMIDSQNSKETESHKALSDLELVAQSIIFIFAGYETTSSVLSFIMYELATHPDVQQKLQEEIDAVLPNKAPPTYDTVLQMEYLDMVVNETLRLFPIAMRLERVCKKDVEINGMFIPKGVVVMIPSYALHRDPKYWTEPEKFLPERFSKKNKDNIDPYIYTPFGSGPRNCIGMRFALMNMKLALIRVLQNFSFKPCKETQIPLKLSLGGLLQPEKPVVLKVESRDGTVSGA
# [4] = Clearance in CD-1 mouse at 5 mg/kg, iv administered as single dose; type: ADME, organism-based; parameters: dose 5 mg/kg, route intravenous; conditions: in vivo
# Cytochrome P450 1A2 = biological target: T1, Cytochrome P450 1A2 (Homo sapiens, UniProt P05177); test: Inhibition of CYP1A2; type: ADME
# T1 sequence (P05177 whole entry): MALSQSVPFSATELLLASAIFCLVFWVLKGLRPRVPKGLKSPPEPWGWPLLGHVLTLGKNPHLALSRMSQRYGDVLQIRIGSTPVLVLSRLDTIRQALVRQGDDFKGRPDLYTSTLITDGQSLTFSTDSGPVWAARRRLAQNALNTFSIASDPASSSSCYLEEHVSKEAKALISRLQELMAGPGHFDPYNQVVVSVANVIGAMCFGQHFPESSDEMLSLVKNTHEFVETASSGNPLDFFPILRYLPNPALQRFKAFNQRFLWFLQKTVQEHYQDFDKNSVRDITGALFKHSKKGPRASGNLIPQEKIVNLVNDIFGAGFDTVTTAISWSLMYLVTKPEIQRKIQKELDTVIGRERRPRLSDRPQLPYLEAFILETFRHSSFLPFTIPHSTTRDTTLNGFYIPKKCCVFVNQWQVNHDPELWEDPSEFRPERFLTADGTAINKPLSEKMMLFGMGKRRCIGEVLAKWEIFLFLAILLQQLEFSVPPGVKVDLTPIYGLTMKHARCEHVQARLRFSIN
# Insulin receptor = Insulin receptor (Homo sapiens, UniProt P06213); test: Inhibition of auto-phosphorylation of human IR expressed in human HepG2 cells after 2 hrs by luminometry; type: cell-based
# Chain of Insulin receptor (P06213 28-758 limits assumed): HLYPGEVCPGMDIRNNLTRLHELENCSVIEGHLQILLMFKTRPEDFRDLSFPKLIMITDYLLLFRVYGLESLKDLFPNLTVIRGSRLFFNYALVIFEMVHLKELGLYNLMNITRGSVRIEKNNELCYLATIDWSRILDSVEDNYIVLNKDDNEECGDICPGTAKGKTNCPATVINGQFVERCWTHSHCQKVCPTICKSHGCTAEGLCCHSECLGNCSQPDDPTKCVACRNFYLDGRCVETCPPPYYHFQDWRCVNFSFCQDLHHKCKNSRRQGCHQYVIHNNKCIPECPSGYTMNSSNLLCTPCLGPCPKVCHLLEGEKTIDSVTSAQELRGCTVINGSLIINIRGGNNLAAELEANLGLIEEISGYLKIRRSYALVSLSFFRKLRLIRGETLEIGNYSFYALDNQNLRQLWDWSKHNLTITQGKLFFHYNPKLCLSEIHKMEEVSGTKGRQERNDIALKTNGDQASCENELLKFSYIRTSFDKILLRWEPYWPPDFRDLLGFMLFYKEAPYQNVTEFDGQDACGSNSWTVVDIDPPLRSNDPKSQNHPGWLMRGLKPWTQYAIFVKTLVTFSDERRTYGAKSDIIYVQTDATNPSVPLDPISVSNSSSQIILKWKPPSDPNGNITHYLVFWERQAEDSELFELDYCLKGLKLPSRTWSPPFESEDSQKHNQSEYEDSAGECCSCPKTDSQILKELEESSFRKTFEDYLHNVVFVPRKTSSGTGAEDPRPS
# Chain of Insulin receptor (P06213 763-1382 limits assumed): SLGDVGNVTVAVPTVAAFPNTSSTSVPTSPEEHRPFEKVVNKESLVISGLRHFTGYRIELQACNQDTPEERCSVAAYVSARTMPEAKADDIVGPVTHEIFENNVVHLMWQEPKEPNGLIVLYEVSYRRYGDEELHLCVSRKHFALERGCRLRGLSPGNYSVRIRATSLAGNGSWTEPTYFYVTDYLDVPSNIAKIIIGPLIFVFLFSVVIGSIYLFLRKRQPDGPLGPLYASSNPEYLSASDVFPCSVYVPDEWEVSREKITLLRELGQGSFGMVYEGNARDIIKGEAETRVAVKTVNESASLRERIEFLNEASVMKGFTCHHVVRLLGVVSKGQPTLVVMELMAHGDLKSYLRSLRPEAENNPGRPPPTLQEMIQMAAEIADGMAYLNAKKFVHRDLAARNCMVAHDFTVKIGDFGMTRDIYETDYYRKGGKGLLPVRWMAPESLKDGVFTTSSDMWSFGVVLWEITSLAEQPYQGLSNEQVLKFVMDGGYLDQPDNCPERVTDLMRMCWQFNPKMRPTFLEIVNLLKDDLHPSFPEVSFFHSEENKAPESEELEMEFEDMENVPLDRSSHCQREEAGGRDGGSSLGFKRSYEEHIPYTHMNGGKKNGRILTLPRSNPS
# [5] = Volume of distribution at steady state in CD-1 mouse at 5 mg/kg, iv administered as single dose; type: ADME, organism-based; parameters: dose 5 mg/kg, route intravenous; conditions: in vivo, read-out: Vdss
# [6] = Cmax in Sprague-Dawley rat at 25 mg/kg, po administered as single dose; type: ADME, organism-based; parameters: dose 25 mg/kg, route oral; conditions: in vivo
# Cytochrome P450 2D6 = Cytochrome P450 2D6 (Homo sapiens, UniProt P10635); test: Inhibition of CYP2D6; type: ADME
# Chain of Cytochrome P450 2D6 (P10635 whole entry): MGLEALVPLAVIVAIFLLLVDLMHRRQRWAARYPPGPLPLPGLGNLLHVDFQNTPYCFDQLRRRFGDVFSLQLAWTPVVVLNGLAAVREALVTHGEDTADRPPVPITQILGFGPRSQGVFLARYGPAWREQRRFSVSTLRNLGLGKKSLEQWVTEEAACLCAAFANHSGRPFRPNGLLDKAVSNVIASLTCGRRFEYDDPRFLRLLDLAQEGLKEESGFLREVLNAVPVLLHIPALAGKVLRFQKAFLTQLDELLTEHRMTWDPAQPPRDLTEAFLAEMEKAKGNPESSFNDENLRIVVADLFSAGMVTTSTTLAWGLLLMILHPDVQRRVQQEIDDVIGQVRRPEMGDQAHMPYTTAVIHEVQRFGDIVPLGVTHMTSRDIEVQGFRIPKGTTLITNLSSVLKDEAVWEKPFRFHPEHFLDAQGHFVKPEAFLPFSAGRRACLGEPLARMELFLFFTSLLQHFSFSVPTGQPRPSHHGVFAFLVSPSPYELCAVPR
# [7] = Cmax in CD-1 mouse plasma at 25 mg/kg, po administered as single dose; type: ADME, organism-based; parameters: dose 25 mg/kg, route oral
# [8] = Oral bioavailability in Sprague-Dawley rat at 25 mg/kg administered as single dose; type: ADME, organism-based; conditions: in vivo
# [9] = Permeability of the compound by PAMPA assay at pH 5.0; type: ADME; conditions: read-out: permeability
# Method in brief: (§2)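 Parallel artificial membrane permeability assay run at pH 5.0 and pH 7.4; permeability reported in nm/s.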
# [10] = Genotoxicity in Salmonella Typhimurium by Ames test in presence of S9 liver microsomes; type: toxicity, Microsome; conditions: salmonella enterica subsp. enterica serovar typhimurium
# [11] = Extraction ratio of hepatic clearance to hepatic blood flow in mouse microsomes; type: ADME, Microsome; conditions: liver microsomes
# [12] = Antiproliferative activity against human GEO cells expressing IGF-1R assessed as intracellular ATP content after 3 days by Cell Titre-Glo luminescent assay; type: functional, cell-based; conditions: 72 h
# [13] = Clearance in Sprague-Dawley rat at 5 mg/kg, iv administered as single dose; type: ADME, organism-based; parameters: dose 5 mg/kg, route intravenous; conditions: in vivo; method in brief: as §1
# [14] = Extraction ratio of hepatic clearance to hepatic blood flow in human microsomes; type: ADME, Microsome; conditions: liver microsomes
# [15] = Genotoxicity in Salmonella Typhimurium by Ames test in absence of S9 liver microsomes; type: toxicity, Microsome; conditions: salmonella enterica subsp. enterica serovar typhimurium
# [16] = Permeability of the compound by PAMPA assay at pH 7.4; type: ADME; conditions: read-out: permeability; method in brief: as §2
# [17] = biological target: Insulin-like growth factor 1 receptor (Homo sapiens, UniProt P08069); test: Inhibition of auto-phosphorylation of human IGF1R expressed in mouse NIH-3T3 cells after 2 hrs by luminometry; type: cell-based, NIH3T3
# Chain of Insulin-like growth factor 1 receptor (P08069 31-736 limits assumed): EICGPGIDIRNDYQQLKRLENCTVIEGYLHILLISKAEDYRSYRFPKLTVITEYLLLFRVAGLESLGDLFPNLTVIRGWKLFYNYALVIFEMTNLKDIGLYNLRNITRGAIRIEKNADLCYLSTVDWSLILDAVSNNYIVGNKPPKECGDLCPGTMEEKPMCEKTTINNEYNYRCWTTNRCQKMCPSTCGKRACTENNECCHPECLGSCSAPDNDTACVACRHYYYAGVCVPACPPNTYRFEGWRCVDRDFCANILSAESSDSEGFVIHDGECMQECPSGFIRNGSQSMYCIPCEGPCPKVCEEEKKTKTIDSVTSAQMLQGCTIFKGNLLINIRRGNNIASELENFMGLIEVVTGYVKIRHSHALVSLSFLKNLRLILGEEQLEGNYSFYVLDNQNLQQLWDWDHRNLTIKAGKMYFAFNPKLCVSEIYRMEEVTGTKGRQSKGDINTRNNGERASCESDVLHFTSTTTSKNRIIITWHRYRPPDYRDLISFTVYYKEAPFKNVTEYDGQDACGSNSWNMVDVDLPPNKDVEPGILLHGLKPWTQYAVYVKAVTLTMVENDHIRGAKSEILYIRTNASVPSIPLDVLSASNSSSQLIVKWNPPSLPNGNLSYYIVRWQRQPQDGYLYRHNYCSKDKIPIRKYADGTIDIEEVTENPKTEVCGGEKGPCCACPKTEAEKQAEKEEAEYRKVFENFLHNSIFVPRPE
# Chain of Insulin-like growth factor 1 receptor (P08069 741-1367 limits assumed): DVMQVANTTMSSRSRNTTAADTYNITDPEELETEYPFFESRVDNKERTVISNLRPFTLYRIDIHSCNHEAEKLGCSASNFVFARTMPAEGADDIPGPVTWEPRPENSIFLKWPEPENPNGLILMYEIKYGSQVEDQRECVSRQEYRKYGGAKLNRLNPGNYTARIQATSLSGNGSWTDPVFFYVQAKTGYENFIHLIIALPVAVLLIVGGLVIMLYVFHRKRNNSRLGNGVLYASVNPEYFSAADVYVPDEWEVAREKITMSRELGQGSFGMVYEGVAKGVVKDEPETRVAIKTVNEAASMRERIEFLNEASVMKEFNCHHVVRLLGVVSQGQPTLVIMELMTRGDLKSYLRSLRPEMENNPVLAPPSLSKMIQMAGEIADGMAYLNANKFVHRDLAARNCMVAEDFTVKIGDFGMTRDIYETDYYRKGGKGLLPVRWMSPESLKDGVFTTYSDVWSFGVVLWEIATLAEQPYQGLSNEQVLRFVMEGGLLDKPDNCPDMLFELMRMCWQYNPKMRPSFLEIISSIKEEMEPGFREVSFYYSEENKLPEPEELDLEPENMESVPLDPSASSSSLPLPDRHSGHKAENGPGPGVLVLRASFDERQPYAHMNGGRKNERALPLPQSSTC
# Rattus norvegicus = species on record: Rattus norvegicus; test: Toxicity in rat after 14 days; type: organism-based; conditions: in vivo, 336 h
# Mus musculus = test: (§3) Oral bioavailability in CD-1 mouse at 25 mg/kg, po administered as single dose; type: ADME, organism-based; conditions: mouse, in vivo
# [18] = as §3; type: ADME, organism-based; conditions: CD-1, mouse, in vivo
compound,measurement,setting,value
C[C@]1(O)C[C@@H](c2nc(-c3ccc4ccc(-c5ccccc5)nc4c3F)c3c(N)ncnn32)C1,Vd,[1],0.97 L/kg
same,EC50,[2],130 nM
same,AUC,[3],62400 ng·h/mL
same,IC50,Cytochrome P450 3A4,> 25000 nM
same,clearance,[4],4 mL/min/kg
same,IC50,Cytochrome P450 1A2,> 25000 nM
same,IC50,Insulin receptor,76 nM
same,Vd,[5],1 L/kg
same,Cmax,[6],11.3 µM
same,IC50,Cytochrome P450 2D6,> 25000 nM
same,Cmax,[7],20.5 µM
same,bioavailability,[8],64%
same,Papp,[9],109 ×10⁻⁶ cm/s
same,Activity,[10],Non-toxic
same,hepatic extraction ratio,[11],0.43
same,EC50,[12],130 nM
same,clearance,[13],4 mL/min/kg
same,hepatic extraction ratio,[14],0.55
same,Activity,[15],Non-toxic
same,Papp,[16],110 ×10⁻⁶ cm/s
same,IC50,[17],17 nM
same,Activity,Rattus norvegicus,Non-toxic
same,F,Mus musculus,162%
Nc1ncnn2c1c(-c1ccc3ccc(-c4ccccc4)nc3c1F)nc2[C@H]1C[C@@H](N2CCN(C=O)CC2)C1,clearance,[4],7 mL/min/kg
same,Vd,[5],1.2 L/kg
same,Cmax,[7],3.1 µM
same,Papp,[9],20.4 ×10⁻⁶ cm/s
same,Papp,[16],105 ×10⁻⁶ cm/s
same,bioavailability,[18],18%
